Sampled rows, rich in hits. Any-hit rate of the full collection: about 0.74%.
RGS8-Gao – modulates binding of RGS8 to human Galphao. multiplexed bead flow cytometry; actives lie on both sides. response (percent of control binding), % at 10 µM. P09471. AID 1423. 0.34% of 220,000 active; in the data active = response below about 60% or above about 140%; inactive = in between;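 also: Galphao activated as the GDP aluminium fluoride complex binding bead-coupled RGS8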
Target sequence (P09471 whole entry, looked up): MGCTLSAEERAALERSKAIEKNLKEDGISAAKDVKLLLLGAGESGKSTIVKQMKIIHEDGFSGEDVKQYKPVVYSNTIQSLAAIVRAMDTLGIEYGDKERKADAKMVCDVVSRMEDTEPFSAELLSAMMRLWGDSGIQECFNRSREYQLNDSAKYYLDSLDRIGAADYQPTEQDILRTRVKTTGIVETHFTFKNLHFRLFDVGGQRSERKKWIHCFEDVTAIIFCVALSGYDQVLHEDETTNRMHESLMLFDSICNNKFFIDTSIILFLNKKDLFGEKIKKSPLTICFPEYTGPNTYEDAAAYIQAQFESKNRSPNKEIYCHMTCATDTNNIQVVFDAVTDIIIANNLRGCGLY
RGS16-Gao HTS – RGS16-Galphao interaction regulator (human); 0.38% of 220,000 active; bead-based flow cytometry RGS16-Galphao binding, fluorescence; actives lie on both sides; AID 1441; binding response (% of control), % at 10 µM; O15492+P09471;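 also: Galphao activated by GDP with aluminum fluoride before binding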
RGS7-Gao reg – modulates binding of RGS7 to human Galphao; P09471; Multiplexed bead flow cytometry; actives lie on both sides; binding response (% of control), % at 10 µM; 0.35% of 220,000 active; AID 1439; in the data active = binding response below about 49% or above about 150%; inconclusive = no clear call, values can overlap the other calls; inactive = in between;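 also: fluorescent Galphao held in activated GDP-AlF4 state binding bead-coupled RGS7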
RGS4-Gao reg – modulates binding of RGS4 to human Galphao; Multiplexed bead flow cytometry; actives lie on both sides; binding response (% of control), % at 10 µM; 0.33% of 220,000 active; in the data active = binding response below about 49% or above about 150%; inactive = in between;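 also: fluorescent Galphao activated with aluminum fluoride binding bead-coupled RGS4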
Biofilm kill mix – mixture kills Candida albicans biofilm cells | C. albicans biofilm persisters + clotrimazole, fluorescence viability; primary screen in compound mixtures of four per well | inhibition, % at 7.6 µM | 0.02% of 120,000 active | AID 1242;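 active = inhibition above 30.3% in the primary screen of four-compound pools, then above 30% when the compound was retested; inconclusive = passed the primary limit but could not be retested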;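 also: compounds exposed to preformed 24 h biofilms for 48 h; 0% = untreated biofilm control and 100% = clotrimazole plus chlorhexidine kill blank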
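Assay system: C. albicans biofilms / Medium: RPMI/MOPS medium, pH 7.0 / Schedule: biofilm formation 24 h, compound exposure 48 h, 37 °C / Measured by: Alamar Blue fluorescence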
RGS4-Gao HTS – regulators of human RGS4-Galphao interaction; shares compounds with RGS16-Gao HTS; multiplexed bead flow cytometry, RGS–Galpha-o binding; RGS4–Galpha-o binding response, % at 10 µM; 99% of 1,600 active; AID 1504;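 also: fluorescently labeled Galpha-o bound to GDP with aluminium fluoride binding biotinylated RGS beads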
Target sequence (P09471 whole entry, looked up): as above
Target sequence (P49798 whole entry, looked up): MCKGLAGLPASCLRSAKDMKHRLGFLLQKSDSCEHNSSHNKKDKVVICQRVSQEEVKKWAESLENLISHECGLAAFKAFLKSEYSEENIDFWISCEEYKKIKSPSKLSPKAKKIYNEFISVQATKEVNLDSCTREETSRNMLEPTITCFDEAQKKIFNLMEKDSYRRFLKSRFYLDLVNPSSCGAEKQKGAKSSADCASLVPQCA
Biotin-avidin – counter-screen: compounds disrupting biotin binding to avidin beads; shares compounds with RGS16-Gao HTS; 1,700 tested, under 10 active; inhibition, % at 10 µM; streptavidin beads, fluorescein-biotin binding, flow cytometry;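 active = inhibition above 50%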;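 also: median green fluorescence of gated singlet beads compared with DMSO control wells; 0% = DMSO wells and 100% = complete loss of bead fluorescence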
RGS8-Gao single – confirmation of regulators of human RGS8-Galphao interaction. shares compounds with RGS16-Gao HTS. bead-based flow cytometry RGS8-Galphao binding, fluorescence; actives lie on both sides. binding response (% of control), % at 10 µM. 3% of 1,700 active; in the data active = binding response below about 72% or above about 130%; inactive = in between;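 also: Galphao activated as GDP AlF4 complex before binding bead RGS8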
RGS7-Gao confirm – confirmation of regulators of human RGS7-Galphao interaction | shares compounds with RGS16-Gao HTS | AID 1837 | 7.8% of 1,700 active | response (percent of control binding), % at 10 µM | bead-based flow cytometry RGS7-Galphao binding; actives lie on both sides; in the data active = response below about 75% or above about 130%; inactive = in between;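 also: fluorescent Galphao activated with GDP and aluminum fluoride binding bead-coupled RGS7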
RGS16-Gao conf – RGS16-Galphao interaction regulation, single point confirmation | bead-based flow cytometry, RGS16-Galphao binding; actives lie on both sides | 4% of 1,700 active | shares compounds with RGS16-Gao HTS | response (% of control binding), % at 10 µM; in the data active = response below about 74% or above about 130%; inactive = in between;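 also: Galphao activated as the GDP aluminium fluoride complex binding bead-coupled RGS16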
RGS4-Gao confirm – confirmation of regulators of human RGS4-Galphao interaction; RGS4-Galphao binding, multiplexed bead flow cytometry; actives lie on both sides; 4% of 1,700 active; binding response (% of control), % at 10 µM; shares compounds with RGS16-Gao HTS; in the data active = binding response below about 74% or above about 130%; inactive = in between
RGS19-Gao single – RGS19-Galphao interaction regulation, single point confirmation; shares compounds with RGS16-Gao HTS; bead-based flow cytometry RGS19-Galphao binding; actives lie on both sides; response (percent of control binding), % at 10 µM; 5% of 1,700 active; AID 1841; in the data active = response below about 50% or above about 160%; inactive = in between;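 also: 100% = no compound control and 0% = blank background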
* marks the source's active call; other numbers are inactive results; ? = inconclusive; . = no result given; [ ] = remark or other dose. Unless noted, no rule for the calls is given here.

SMILES	RGS8-Gao	RGS16-Gao HTS	RGS7-Gao reg	RGS4-Gao reg	Biofilm kill mix	RGS4-Gao HTS	Biotin-avidin	RGS8-Gao single	RGS7-Gao confirm	RGS16-Gao conf	RGS4-Gao confirm	RGS19-Gao single
O=C(COc1c(CO)cc(Br)cc1CO)NC1CCCc2ccccc21 (stereo not drawn)	103.3	101.9	99.4	100.4	5.8	.	.	.	.	.	.	.
COc1ccccc1Nc1nc(N)nc(CN2CCC(C)CC2)n1	96.8	96.1	97.5	96.5	15.6	.	.	.	.	.	.	.
CSc1ncccc1C(=O)Nc1nc2c(C)cccc2s1	104.1	108.9	102.4	101.3	11.7	.	.	.	.	.	.	.
CCOc1ccc(-c2nnc(-c3ccccc3)o2)cc1	99.2	94.7	94.5	95.6	14.3	.	.	.	.	.	.	.
CC(CN1C(C)CCCC1C)OC(=O)c1ccc(Cl)cc1Cl (stereo not drawn)	102.4	103.2	?	106.2	8.6	.	.	.	.	.	.	.
Cc1cccc(-c2nc(CSCC(=O)NCCCN3CCOCC3)c(C)o2)c1	99.7	104.5	103.3	101.8	.	.	.	.	.	.	.	.
CCSc1nnc(NC(=O)C(CC)(C(F)(F)F)C(F)(F)F)s1	102.2	101.0	100.7	100.7	.	.	.	.	.	.	.	.
Nc1n[nH]c(N)c1N=Nc1ccccc1	100.2	107.7	99.0	102.1	-5.7	.	.	.	.	.	.	.
C/C(Cc1ccccc1)=N\NC(=O)CNC(=O)c1ccccc1O	102.1	102.8	?	103.5	19.6	.	.	.	.	.	.	.
CNC(=O)c1nnsc1S(=O)(=O)c1ccc(Cl)cc1	92.1	99.6	96.5	94.5	20.0	.	.	.	.	.	.	.
COc1ccccc1Nc1nccc(N(C)C)c1C#N	99.7	99.7	104.5	98.7	15.7	.	.	.	.	.	.	.
Cc1nn(C(=O)c2ccc([N+](=O)[O-])cc2)c(C)c1Br	98.4	98.5	?	99.9	14.5	.	.	.	.	.	.	.
CN(C)/C=C/C(=O)c1cnc(-c2ccc(Cl)cc2)s1	7.8*	-6.2*	2.5*	3.1*	-1.7	.	0.2	98.9	91.3	98.6	96.5	95.8
Nc1ccccc1N1CCOCC1	96.0	90.8	99.5	97.8	.	.	.	.	.	.	.	.
Cc1oc(-c2ccc(Cl)cc2)nc1CSCC(=O)NCCCN1CCOCC1	111.5	227.9*[activator]	164.0*[activator]	187.1*[activator]	.	.	-0.3	102.1	101.4	105.2	102.0	104.8
COC1CCN(C(=O)CC2C(=O)NCCN2CC(C)(C)C)CC1 (stereo not drawn)	17.3*	5.7*	2.1*	10.0*	-10.5	.	3.0	105.5	98.5	107.4	98.7	110.2
COc1cccc(NC(=O)c2ccccc2-c2nc(-c3ccccc3)no2)c1	90.6	88.2	87.4	88.5	.	.	.	.	.	.	.	.
COc1ccc(/C=C/C(=O)C23CC4CC(CC(C4)C2)C3)cc1CN1CCOCC1	100.7	102.0	100.0	100.2	5.1	.	.	.	.	.	.	.
N#C/C(=C1/C(=O)Nc2ccc(Br)cc21)c1ccccn1	99.8	101.6	?	100.4	14.7	.	.	.	.	.	.	.
O=C(O)CC1(CC(=O)Nc2ccc(F)c(Cl)c2)CCCCC1	102.7	101.9	?	104.0	14.9	.	.	.	.	.	.	.
O=C(c1cc2c(s1)-c1ccccc1S(=O)(=O)C2)N1CCN(Cc2ccccc2)CC1	92.8	106.9	276.5*[activator]	132.3	.	132.3*	0.0	101.5	96.8	103.2	101.4	101.0
COc1ccc(NC(=S)NC2CCCCCC2)c(OC)c1	92.4	21.9*	105.7	103.4	12.7	103.4*	1.4	100.6	121.8	101.2	106.7	91.9
CCCCn1c(=S)[nH]c2c(oc3ccc(Cl)cc32)c1=O	5.1*	-19.1*	7.1*	-5.2*	9.4	.	-2.4	105.7	108.2	104.5	101.1	109.4
COc1ccc(OC)c(CCNC(=O)Cn2sc3nc(C)cc(C)c3c2=O)c1	74.2	17.1*	92.2	91.7	.	91.7*	3.3	51.8*	70.9*	6.5*	69.3*	8.8*
CCN1/C(=C/C=C/C=C/c2sc3ccccc3[n+]2CC)Sc2ccccc21	89.4	97.2	122.3	31.0*	13.7	.	-46.3	63.5*	100.7	58.3*	-8.0*	.
SMILES	RGS8-Gao	RGS16-Gao HTS	RGS7-Gao reg	RGS4-Gao reg	Biofilm kill mix	RGS4-Gao HTS	Biotin-avidin	RGS8-Gao single	RGS7-Gao confirm	RGS16-Gao conf	RGS4-Gao confirm	RGS19-Gao single
CCCCCCC(=O)c1c(C)[nH]c(C(=O)OCC)c1C	.	.	120.7	120.1	.	.	2.5	99.1	98.7	101.8	99.7	78.6
Cc1cc2c3c(ccc(C)c3n1)N=CN2c1ccccc1	.	.	.	.	.	.	-0.4	99.6	80.0	92.3	92.2	86.9
O=c1cc(-c2ccccc2F)oc2ccccc12	98.5	94.3	94.4	96.9	10.4	.	.	.	.	.	.	.
Cn1c(=O)c2c(nc(SCCN3CCOCC3)n2Cc2ccccc2Cl)n(C)c1=O	101.2	102.8	103.2	100.9	.	.	.	.	.	.	.	.
Cc1cc2cc(CCNC(=O)c3cccc([N+](=O)[O-])c3)c(=O)[nH]c2cc1C	61.2	37.4	36.5*	35.3*	16.1	.	0.5	100.2	100.1	99.7	99.0	104.2
O=C1CS/C(=N/N=C/c2c[nH]c3ccccc23)N1	114.5	175.9*[activator]	?	154.8*[activator]	27.0	.	-0.3	93.8	88.7	91.5	93.1	72.7
CCOC(=O)/C(=N\Nc1ccccc1)S(=O)(=O)c1ccccc1	.	.	.	.	.	.	1.1	102.1	98.7	100.1	97.8	101.4
COc1ccccc1N1CCN(C(=O)c2c(-c3ccccc3Cl)noc2C)CC1	77.1	-10.6*	73.7	63.6	.	63.6*	0.5	99.8	100.7	98.2	97.6	101.6
C/C(=N\N=C(/N)c1nonc1N)c1ccc2c(c1)OCO2	100.3	99.8	?	98.5	16.6	.	.	.	.	.	.	.
CCOC(=O)C1=C(N)OC2=C(C(=O)CCC2)C1c1ccccc1OC (stereo not drawn)	100.5	105.4	99.0	99.2	-0.5	.	.	.	.	.	.	.
CCC(Cc1ccccc1)NC(=O)C1=C(C)C(=O)OC12CCC(C)CC2 (stereo not drawn)	55.6*	50.4	31.9*	59.0	19.4	59.0*	-2.1	90.2	76.2	87.3	83.0	76.5

Screening data as filed in PubChem.
